Assay results collected from several papers.
Lines come from different studies, so protocols differ.
Action: inhibitor
VCP: Transitional endoplasmic reticulum ATPase (VCP, Homo sapiens, UniProt P55072)
BLK: Tyrosine-protein kinase Blk (BLK, Homo sapiens, UniProt P51451)
SLCO1B3 S112A: Solute carrier organic anion transporter family member 1B3 (SLCO1B3, Homo sapiens, UniProt Q9NPD5, S112A)
HDAC4: Histone deacetylase 4 (HDAC4, Homo sapiens, UniProt P56524)
P4HB: Protein disulfide-isomerase (P4HB, Homo sapiens, UniProt P07237)
SLC2A9: Solute carrier family 2, facilitated glucose transporter member 9 (SLC2A9, Homo sapiens, UniProt Q9NRM0)

Structure (SMILES)	target	effect on	method	time	setting	IC50 [nM]
Cc1cc2c(C(N)=O)cccc2n1-c1nc2c(c(NCc3ccncc3)n1)CCCN2	VCP	enzyme activity	ADP detection			381
CC#CC(=O)N1CC[C@@H](n2c(=O)n(-c3ccc(Oc4ccccc4)cc3)c3c(N)ncnc32)C1	BLK	enzyme activity				793
COc1cccc2c1C(=O)c1c(O)c3c(c(O)c1C2=O)C[C@@](O)(C(=O)CO)C[C@@H]3O[C@H]1C[C@H](N)[C@H](O)[C@H](C)O1	SLCO1B3 S112A	transporter uptake	radiometric	2 min		> 100000
COc1ccc(N(Cc2nc(-c3ccc(F)cc3)cs2)C(=O)CCCCCC(=O)NO)cc1	HDAC4	enzyme activity				> 10000
CC(C)n1c(/C=C/C(O)CC(O)CC(=O)O)c(-c2ccc(F)cc2)c2ccccc21 (centres unmarked)	Solute carrier organic anion transporter family member 1B3 (SLCO1B3, Homo sapiens, UniProt Q9NPD5, M233I)	transporter uptake	radiometric	2 min		11000
Cc1cc2c(C(N)=O)cccc2n1-c1nc2c(c(NCc3ccccn3)n1)CCCN2	VCP	enzyme activity	ADP detection			115
Nc1cnccc1Nc1ccc(Cl)c(Cl)c1	G/T mismatch-specific thymine DNA glycosylase (TDG, Homo sapiens, UniProt Q13569)	enzyme activity				> 100000
CN(Cc1cnc2nc(N)nc(N)c2n1)c1ccc(C(=O)N[C@@H](CCC(=O)O)C(=O)O)cc1	Solute carrier organic anion transporter family member 1B3 (SLCO1B3, Homo sapiens, UniProt Q9NPD5)	transporter uptake	radiometric	2 min		498
Cc1cc2c(C(N)=O)cccc2n1-c1nc2c(c(NCc3cccnc3)n1)CCCN2	VCP	enzyme activity	ADP detection			115
O=C(O[C@@H]1[C@@H](O)[C@H](Oc2cc(O)c3c(c2)O[C@H](c2ccccc2)CC3=O)O[C@@H]2COC(=O)c3cc(O)c(O)c(O)c3-c3c(cc(O)c(O)c3O)C(=O)O[C@@H]12)c1cc(O)c(O)c(O)c1	Protein disulfide-isomerase A4 (PDIA4, Homo sapiens, UniProt P13667)	enzyme activity	fluorescence			7800
CC1(C)NC(=O)N(c2ccc([N+](=O)[O-])c(C(F)(F)F)c2)C1=O	Aldo-keto reductase family 1 member C3 (AKR1C3, Homo sapiens, UniProt P42330)	enzyme activity				5000
O=C(NO)c1ccc(Cn2cnc3c(Nc4cccc([N+](=O)[O-])c4)ncnc32)cc1	HDAC4	enzyme activity				531
O=C(O[C@@H]1Cc2c(O)cc(O)cc2O[C@@H]1c1cc(O)c(O)c(O)c1)c1cc(O)c(O)c(O)c1	P4HB	enzyme activity	fluorescence			243000
C[C@H]1CN(C2COC2)CCN1c1ccc(Nc2cc(-c3ccnc(N4CCn5c(cc6c5CC(C)(C)C6)C4=O)c3CO)cn(C)c2=O)nc1	BLK	enzyme activity				> 5000
CC(=O)O[C@H]1C(=O)[C@@]2(C)[C@H]([C@H](OC(=O)c3ccccc3)[C@]3(O)C[C@H](OC(=O)[C@H](O)[C@@H](NC(=O)c4ccccc4)c4ccccc4)C(C)=C1C3(C)C)[C@]1(OC(C)=O)CO[C@@H]1C[C@@H]2O	SLCO1B3 S112A	transporter uptake	radiometric	2 min		87700
O=C(OC[C@H]1O[C@@H](OC(=O)c2cc(O)c(O)c(O)c2)[C@H](OC(=O)c2cc(O)c(O)c(O)c2)[C@@H](OC(=O)c2cc(O)c(O)c(O)c2)[C@@H]1OC(=O)c1cc(O)c(O)c(O)c1)c1cc(O)c(O)c(O)c1	P4HB	enzyme activity	fluorescence			2900
N=C(N)c1ccc(OCCCCCOc2ccc(C(=N)N)cc2)cc1	Coagulation factor XIII A chain (F13A1, Homo sapiens, UniProt P00488)	enzyme activity	fluorescence			> 50000
CCc1oc2ccccc2c1C(=O)c1cc(Br)c(O)c(Br)c1	SLC2A9	transporter uptake			oocytes	87600
CONC(=O)Cc1c(C)n(-c2nc3c(c(NCc4ccccc4)n2)CCCN3)c2ccccc12	VCP	enzyme activity	ADP detection			177
CC(C)(/C=C(\C#N)C(=O)N1CCC[C@@H](n2nc(-c3ccc(Oc4ccccc4)cc3F)c3c(N)ncnc32)C1)N1CCN(C2COC2)CC1	BLK	enzyme activity				0.376
Cc1cc2c(C(N)=O)cccc2n1-c1nc2c(c(NCc3ccccc3O)n1)CCCN2	VCP	enzyme activity	ADP detection			53
COc1ccc(N(Cc2csc(-c3ccc(Br)cc3)n2)C(=O)CCCCCC(=O)NO)cc1	HDAC4	enzyme activity				> 10000
Cc1cc2c(C(N)=O)cncc2n1-c1nc2c(c(NCc3ccccc3)n1)CCCN2	VCP	enzyme activity	ADP detection			82
CCc1oc2cc(F)c(F)cc2c1C(=O)c1cc(Br)c(O)c(Br)c1	SLC2A9	transporter uptake			oocytes	17400
Cc1cc2c(C(=O)O)cccc2n1-c1nc2c(c(NCc3ccccc3)n1)CCCN2	VCP	enzyme activity	ADP detection			32
NC/C(=C\F)COc1cccc(Cn2c(=S)[nH]c(=O)c3[nH]cnc32)c1	Lactoperoxidase (LPO, Bos taurus, UniProt P80025)	enzyme activity				7500
